Laboratory results: ChEMBL document CHEMBL1122883, “An interdisciplinary approach to the design of new structures active at the beta-adrenergic receptor. Aliphatic oxime ether derivatives” (J Med Chem, 1985)

Tests used:
[1] = biological target: Beta-2 adrenergic receptor (Cavia porcellus) (UniProt Q8K4Z4); assay: Specific antagonistic activity difference against beta-2 adrenergic receptor of isolated guinea pig tracheal strips; format: functional
[2] = biological target: Beta-1 adrenergic receptor (Cavia porcellus) (UniProt B0FL73); assay: Specific antagonistic activity difference against beta-1 adrenergic receptor of isolated guinea pig atria; format: functional
Chain of Beta-1 adrenergic receptor (Cavia porcellus) (B0FL73 1-467): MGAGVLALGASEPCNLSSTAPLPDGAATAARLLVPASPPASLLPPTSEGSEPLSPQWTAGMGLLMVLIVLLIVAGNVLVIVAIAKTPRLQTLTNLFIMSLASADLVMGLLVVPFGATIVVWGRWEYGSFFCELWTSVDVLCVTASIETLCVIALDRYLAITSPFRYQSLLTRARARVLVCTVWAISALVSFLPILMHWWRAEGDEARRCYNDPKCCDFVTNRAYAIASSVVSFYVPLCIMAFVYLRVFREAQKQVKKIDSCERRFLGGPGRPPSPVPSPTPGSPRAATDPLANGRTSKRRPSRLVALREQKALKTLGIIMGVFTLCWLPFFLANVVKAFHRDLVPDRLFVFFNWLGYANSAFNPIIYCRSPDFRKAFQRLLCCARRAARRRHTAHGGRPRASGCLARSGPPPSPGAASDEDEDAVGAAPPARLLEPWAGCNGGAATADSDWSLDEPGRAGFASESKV

[3] = biological target: Beta-2 adrenergic receptor (Cavia porcellus, UniProt Q8K4Z4); assay: Antagonistic activity against beta-2 adrenergic receptor on isolated guinea pig tracheal strips; format: functional, tissue-based, Trachea; settings: read-out: pA2 (converted)
Chain of Beta-2 adrenergic receptor (Q8K4Z4 whole entry): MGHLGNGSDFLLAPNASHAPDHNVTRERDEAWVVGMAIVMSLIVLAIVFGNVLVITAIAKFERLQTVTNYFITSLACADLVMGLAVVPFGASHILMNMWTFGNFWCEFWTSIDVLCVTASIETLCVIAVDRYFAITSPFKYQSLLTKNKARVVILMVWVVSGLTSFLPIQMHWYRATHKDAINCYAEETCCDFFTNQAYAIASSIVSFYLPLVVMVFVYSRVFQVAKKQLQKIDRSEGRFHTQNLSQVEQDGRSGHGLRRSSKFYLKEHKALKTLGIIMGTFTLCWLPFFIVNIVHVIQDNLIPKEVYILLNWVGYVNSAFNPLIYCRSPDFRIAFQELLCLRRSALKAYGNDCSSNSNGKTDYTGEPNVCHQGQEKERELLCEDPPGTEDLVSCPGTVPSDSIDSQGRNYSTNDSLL
Method in brief: (§1)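 Tracheal strips from male adult guinea pigs (300–350 g) in Krebs–Henseleit with ascorbic acid (0.1 mg/mL) and phentolamine (0.1 μg/mL), 37 °C, 95% O2–5% CO2. Strips were under 0.5 g tension, stabilized 30 min, and given steady tone with carbachol 5 × 10^-7 M. Isotonic recording. Agonist dose–response curves to noradrenaline and isoprenaline were run before and after 20 min antagonist contact.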

[4] = biological target: Beta-1 adrenergic receptor (Cavia porcellus) (UniProt B0FL73); assay: (§2) Antagonistic activity against beta-1 adrenergic receptor of isolated guinea pig atria; format: functional
Method in brief: (§3)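 Antagonism was assessed from dose–response curves to noradrenaline and isoprenaline obtained before and after a 20 min contact period with the test antagonist. Each agonist was allowed to act until maximal response.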

[5] = biological target: Beta-1 adrenergic receptor (Cavia porcellus, UniProt B0FL73); assay: as §2; format: functional; settings: read-out: pA2 (converted); method in brief: as §3
Chain of Beta-1 adrenergic receptor (B0FL73 whole entry): as the sequence (B0FL73 1-467) above

[6] = biological target: Beta-2 adrenergic receptor (Cavia porcellus) (UniProt Q8K4Z4); assay: Antagonistic activity against beta-2 adrenergic receptor of isolated guinea pig tracheal strips; format: functional, tissue-based; settings: Trachea; method in brief: as §1
[7] = biological target: Beta-1 adrenergic receptor (Cavia porcellus) (UniProt B0FL73)
[8] = biological target: Beta-1 adrenergic receptor (Cavia porcellus) (UniProt B0FL73); assay: Stimulating activity against beta-1
Method in brief: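 Agonist given until maximal response was reached, building dose–response curves. Affinity expressed as pD2, calculated by the Ariëns–Van Rossum method.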

[9] = biological target: Beta-1 adrenergic receptor (Cavia porcellus) (UniProt B0FL73); assay: […] activity against beta-1 adrenergic receptor on isolated guinea pig atria; format: functional; method in brief: as §3

Chain of Beta-2 adrenergic receptor (Cavia porcellus) (Q8K4Z4 whole entry, looked up): as the sequence (Q8K4Z4 whole entry) above

Structure (SMILES) | pA2 - pA10 [1] | pA2 - pA10 [2] | Kb [3] [nM] | pA10 [4] | Kb [5] [nM] | pA10 [6] | pD2 [7] | pD2 [8] | pD2 [9]
CCCC(CCC)=NOCC(O)CNC(C)(C)C (centres undefined) | 0.69 | 0.85 | 2.4 | 4.48 | 4680 | 7.93 | – | – | –
CCC(CC)=NOCC(O)CNC(C)C (centres undefined) | 0.81 | 0.78 | 4.17 | 5.24 | 955 | 7.57 | – | – | –
CC(C)NCC(O)CON=C(C(C)C)C(C)C (centres undefined) | 0.9 | 0.89 | 3.02 | 3.88 | 17000 | 7.62 | 6.08 | – | –
CC(C)(C)NCC(O)CON=C1CCCCC1 (centres undefined) | 0.6 | 0.78 | 38.9 | 4.3 | 8320 | 6.81 | – | – | –
CCCC(CCC)=NOCC(O)CNC(C)C (centres undefined) | 0.714 | 0.55 | 6.31 | 4.13 | 20900 | 7.49 | – | – | –
CC(C)C(=NOCC(O)CNC(C)(C)C)C(C)C (centres undefined) | 0.82 | 0.9 | 22.9 | 3.94 | 14500 | 6.82 | – | 6.12 | –
CC(C)(C)NCC(O)CON=C1CCCC1 (centres undefined) | 0.88 | 0.69 | 174 | 3.58 | 53700 | 5.88 | – | – | –
CCC(CC)=NOCC(O)CNC(C)(C)C (centres undefined) | 0.84 | 0.71 | 10.5 | 5.19 | 1260 | 7.14 | – | – | –
CC(C)NCC(O)CON=C1CCCC1 (centres undefined) | 0.71 | 0.8 | 155 | 3.81 | 24500 | 6.09 | – | – | –
OCc1ccc(O)c(O)c1 | – | – | – | – | – | – | – | – | 8.44
COc1ccc(OC)c(C(O)C(C)NC(C)(C)C)c1 (centres undefined) [BUTOXAMINE] | 0.93 | 0.37 | 129 | 3.98 | 44700 | 5.96 | – | – | –
CC(C)NCC(O)CON=C1CCCCC1 (centres undefined) | 0.5 | 0.82 | 72.4 | 3.88 | 20000 | 6.64 | – | – | –
